# Results collected from several papers.
# Each line is one published result; the experiments were not run side by side.
# RPS6KA6: Ribosomal protein S6 kinase alpha-6 (RPS6KA6, Homo sapiens, UniProt Q9UK32)
# RPS6KA6 C-terminal kinase domain: Ribosomal protein S6 kinase alpha-6, C-terminal kinase domain (RPS6KA6, Homo sapiens, UniProt Q9UK32)
# RPS6KA6 N-terminal kinase domain: Ribosomal protein S6 kinase alpha-6, N-terminal kinase domain (RPS6KA6, Homo sapiens, UniProt Q9UK32)
SMILES,target,assay,conditions,measurement,value
Cn1cc(-c2cc(F)cc(N3CCn4c(cc5c4CCCC5)C3=O)c2CO)cc(Nc2ccc(N3CCN(C4COC4)CC3)cn2)c1=O,RPS6KA6,"enzyme activity, inhibitor",0.1 µM,inhibition,2%
N#CC1(c2ccccn2)CCN(Cc2cc(C(=O)O)c(=O)n3ccccc23)CC1,RPS6KA6 C-terminal kinase domain,"cell-free assay, competition with immobilised ligand",1 µM,remaining binding,97%
COc1cc(Nc2ncc(F)c(Nc3ccc4c(n3)NC(=O)C(C)(C)O4)n2)cc(OC)c1OC,RPS6KA6 N-terminal kinase domain,"binding, competition with immobilised ligand",10 µM,inhibition,70%
Cn1cncc1[C@](O)(COc1ccc(C#N)cc1-c1ccc(OC(F)(F)F)cc1)c1ccc(C#N)cc1,RPS6KA6 N-terminal kinase domain,"cell-free assay, competition with immobilised ligand",1 µM,remaining binding,91%
Nc1ncc(-c2nc(N3CCOCC3)nc(N3CCOCC3)n2)c(C(F)F)n1,RPS6KA6 C-terminal kinase domain,"binding, competition with immobilised ligand",10 µM,remaining binding,94%
O=c1[nH]c2ccccc2n1C1CCN(Cc2ccc(-c3[nH]c4cc5ncnc5cc4nc3-c3ccccc3)cc2)CC1,RPS6KA6,cell-free assay,0.5 µM,remaining signal,109%
Cc1nn(C)cc1-c1nc2c(N3CCN(Cc4ccc(Cl)cc4)CC3)c(Cl)cnc2[nH]1,RPS6KA6 N-terminal kinase domain,"binding, competition with immobilised ligand",1 µM,remaining binding,66%
Cn1cc(-c2cccc(N3CCc4c(sc5c4CC(C)(C)C5)C3=O)c2CO)cc(Nc2ccncn2)c1=O,RPS6KA6,"enzyme activity, inhibitor",1 µM,inhibition,9%
CC(C)(C)c1cc(C=C(C#N)C#N)cc(Br)c1O,RPS6KA6,"enzyme activity, inhibitor",0.5 µM,remaining activity,101%
